Where a SMILES comes first, the peptide text is derived from it. [ ]: non-standard residue; d: D form. The star is where a group is joined. βGlc = OC[C@H]1O[C@@H](*)[C@H](O)[C@@H](O)[C@@H]1O; NMeY = CN[C@@H](Cc1ccc(O)cc1)C(=O)O; NMeF = CN[C@@H](Cc1ccccc1)C(=O)O; 2Abz = Nc1ccccc1C(=O)O
Key:
HeLa = assay: Cytotoxicity against human HeLa cells after 48 hrs by MTT assay; format: functional
Procedure, shortened: (§1)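 MTT assay: 10^4 cells per well, attached overnight. Cells exposed for 4 h at 37 °C, 5% CO2, to compound serially diluted in medium from a 10 mg/mL DMSO stock, vehicle 0.2% DMSO. Medium then replaced with fresh DMEM and growth continued 48 h. MTT 0.5 mg/mL added for 3 h in the dark, formazan dissolved in DMSO, absorbance read at 540 nm. GI50 derived.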

MCF7 = assay: Cytotoxicity against human MCF7 cells after 48 hrs by MTT assay; format: functional; details: MCF7, 48 h; procedure, shortened: as §1

SMILES | GI50 (HeLa) [µM] | GI50 (MCF7) [µM]
CS[C@]1(CO)C(=O)N(C)[C@](Cc2ccccc2)(SC)C(=O)N1C [BISDETHIODI(METHYLTHIO)HYALODENDRIN] | > 113 | 113
CC(C)C[C@@H]1NC(=O)[C@H](Cc2ccccc2)N(C)C(=O)[C@H](C)NC(=O)c2ccccc2NC(=O)[C@H](Cc2ccc(O)cc2)N(C)C1=O [CYCLOASPEPTIDE A] (cyclo([2Abz]A[NMeF]L[NMeY])) | 31.2 | 23.4
CC(C)C[C@@H]1NC(=O)[C@H](Cc2ccccc2)N(C)C(=O)[C@H](C)NC(=O)c2ccccc2NC(=O)[C@H](Cc2ccc(O[C@@H]3O[C@H](CO)[C@@H](O)[C@H](O)[C@H]3O)cc2)N(C)C1=O [Cycloaspeptide F] (cyclo([2Abz]A[NMeF]L[NMeY](βGlc))) | 49.8 | 18.7
CC(C)C[C@@H]1NC(=O)[C@H](Cc2ccc(O)cc2)N(C)C(=O)[C@H](C)NC(=O)c2ccccc2NC(=O)[C@H](Cc2ccc(O)cc2)N(C)C1=O [Cycloaspeptide G] (cyclo([2Abz]A[NMeY]L[NMeY])) | 30.4 | 15.2
O=c1[nH]cc(F)c(=O)[nH]1 [FLUOROURACIL] | 10 | 15
CC(C)C[C@@H]1NC(=O)[C@H](Cc2ccccc2)NC(=O)[C@H](C)NC(=O)c2ccccc2NC(=O)[C@H](Cc2ccc(O)cc2)N(C)C1=O [cycloaspeptide C] (cyclo([2Abz]AFL[NMeY])) | > 63.4 | 31.9
